Laboratory results as given in ChEMBL document CHEMBL1221342, “Synthesis and in vitro antitumor activity of new 4,5-dihydropyrazole derivatives” (Bioorg Med Chem, 2010).

Tests used:
Assay type in all cases: functional
CCRF-CEM = assay: Growth inhibition of human CCRF-CEM cells after 48 hrs by SRB assay
Method in brief: (§1)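 NCI 60-cell-line screen. Cells grown in RPMI1640 with 5% fetal calf serum and 2 mM L-glutamine, with inoculum density set by cell line. Preincubated 24 h, then given compound in DMSO at 10^-4 to 10^-8 M (five 10-fold steps) for 48 h continuous exposure. Growth measured by SRB protein assay. GI50, TGI and LC50 reported as –log molar.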

HL-60(TB) = assay: Growth inhibition of human HL-60(TB) cells after 48 hrs by SRB assay; conditions: HL-60, 48 h
Method in brief: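 NCI 60-cell-line screen: cells grown in RPMI1640 with 5% fetal calf serum and 2 mM L-glutamine, preincubated 24 h, then exposed to compound in DMSO at five concentrations (10^-4 to 10^-8 M) for 48 h continuous exposure. Growth estimated by sulforhodamine B protein assay; reported as pGI50 (-log molar concentration inhibiting net cell growth by 50%).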

[1] = Growth inhibition of human […] cells after 48 hrs by SRB assay; method in brief: as §1
SR = assay: Growth inhibition of human SR cells after 48 hrs by SRB assay; method in brief: as §1
EKVX = assay: Growth inhibition of human EKVX cells after 48 hrs by SRB assay; method in brief: as §1
HOP-62 = assay: Growth inhibition of human HOP62 cells after 48 hrs by SRB assay; conditions: HOP-62, 48 h; method in brief: as §1
NCI-H322M = assay: Growth inhibition of human NCI-H322M cells after 48 hrs by SRB assay; method in brief: as §1
NCI-H460 = assay: Growth inhibition of human NCI-H460 cells after 48 hrs by SRB assay; conditions: NCI-H460, 48 h; method in brief: as §1
HCC 2998 = assay: Growth inhibition of human HCC2998 cells after 48 hrs by SRB assay; conditions: HCC 2998, 48 h; method in brief: as §1
HCT-15 = assay: Growth inhibition of human HCT15 cells after 48 hrs by SRB assay; conditions: HCT-15, 48 h; method in brief: as §1
SF-295 = assay: Growth inhibition of human SF295 cells after 48 hrs by SRB assay; conditions: SF-295, 48 h; method in brief: as §1
SF-539 = assay: Growth inhibition of human SF539 cells after 48 hrs by SRB assay; conditions: SF-539, 48 h; method in brief: as §1
SNB-75 = assay: Growth inhibition of human SNB75 cells after 48 hrs by SRB assay; conditions: SNB-75, 48 h; method in brief: as §1
U-251 = assay: Growth inhibition of human U251 cells after 48 hrs by SRB assay; conditions: U-251, 48 h; method in brief: as §1
Malme-3M = assay: Growth inhibition of human MALME-3M cells after 48 hrs by SRB assay; method in brief: as §1
M14 = assay: Growth inhibition of human M14 cells after 48 hrs by SRB assay; conditions: M14, 48 h; method in brief: as §1
SK-MEL-2 = assay: Growth inhibition of human SK-MEL-2 cells after 48 hrs by SRB assay; conditions: SK-MEL-2, 48 h; method in brief: as §1
SK-MEL-28 = assay: Growth inhibition of human SK-MEL-28 cells after 48 hrs by SRB assay; conditions: SK-MEL-28, 48 h; method in brief: as §1
SK-MEL-5 = assay: Growth inhibition of human SK-MEL-5 cells after 48 hrs by SRB assay; conditions: SK-MEL-5, 48 h; method in brief: as §1
UACC-62 = assay: Growth inhibition of human UACC62 cells after 48 hrs by SRB assay; conditions: UACC-62, 48 h; method in brief: as §1
IGROV-1 = assay: Growth inhibition of human IGROV1 cells after 48 hrs by SRB assay; conditions: IGROV-1, 48 h; method in brief: as §1
OVCAR-3 = assay: Growth inhibition of human OVCAR-3 cells after 48 hrs by SRB assay; conditions: OVCAR-3, 48 h; method in brief: as §1
OVCAR-4 = assay: Growth inhibition of human OVCAR4 cells after 48 hrs by SRB assay; conditions: OVCAR-4, 48 h; method in brief: as §1
OVCAR-8 = assay: Growth inhibition of human OVCAR8 cells after 48 hrs by SRB assay; conditions: OVCAR-8, 48 h; method in brief: as §1
NCI/ADR-RES = assay: Growth inhibition of human NCI/ADR-RES cells after 48 hrs by SRB assay; method in brief: as §1
SK-OV-3 = assay: Growth inhibition of human SKOV3 cells after 48 hrs by SRB assay; conditions: SK-OV-3, 48 h; method in brief: as §1
786-0 = assay: Growth inhibition of human 786-0 cells after 48 hrs by SRB assay; conditions: 786-0, 48 h; method in brief: as §1
CAKI-1 = assay: Growth inhibition of human Caki1 cells after 48 hrs by SRB assay; conditions: CAKI-1, 48 h; method in brief: as §1
RXF 393 = assay: Growth inhibition of human RXF393 cells after 48 hrs by SRB assay; conditions: RXF 393, 48 h; method in brief: as §1
TK-10 = assay: Growth inhibition of human TK10 cells after 48 hrs by SRB assay; conditions: TK-10, 48 h; method in brief: as §1
UO-31 = assay: Growth inhibition of human UO31 cells after 48 hrs by SRB assay; conditions: UO-31, 48 h; method in brief: as §1
PC-3 = assay: Growth inhibition of human PC3 cells after 48 hrs by SRB assay; conditions: PC-3, 48 h; method in brief: as §1
DU-145 = assay: Growth inhibition of human DU145 cells after 48 hrs by SRB assay; conditions: DU-145, 48 h; method in brief: as §1
MCF7 = assay: Growth inhibition of human MCF7 cells after 48 hrs by SRB assay; conditions: MCF7, 48 h; method in brief: as §1
[2] = Growth inhibition of human Hs 578T cells after 48 hrs by SRB assay; method in brief: as §1
BT-549 = assay: Growth inhibition of human BT549 cells after 48 hrs by SRB assay; conditions: BT-549, 48 h; method in brief: as §1
MDA-MB-468 = assay: Growth inhibition of human MDA-MB-468 cells after 48 hrs by SRB assay; conditions: MDA-MB-468, 48 h; method in brief: as §1

COc1cc(C2CC(c3ccc(N(C)C)cc3)=NN2C(C)=O)cc(OC)c1OC (configuration not stated)
GI50 (CCRF-CEM): 2.51 µM
TGI (CCRF-CEM; read-out: pTGI (converted)): > 100 µM
GI50 (HL-60(TB)): 1 µM
TGI (HL-60(TB); read-out: pTGI (converted)): 6.31 µM
GI50 [1]: 3.16 µM
TGI ([1]; read-out: pTGI (converted)): 15.8 µM
GI50 (SR): 0.631 µM
TGI (SR; read-out: pTGI (converted)): > 100 µM
GI50 (EKVX): 5.01 µM
TGI (EKVX; read-out: pTGI (converted)): > 100 µM
GI50 (HOP-62): 0.794 µM
TGI (HOP-62; read-out: pTGI (converted)): > 100 µM
GI50 (NCI-H322M): 3.98 µM
TGI (NCI-H322M; read-out: pTGI (converted)): 63.1 µM
GI50 (NCI-H460): 0.631 µM
TGI (NCI-H460; read-out: pTGI (converted)): > 100 µM
GI50 (HCC 2998): 1.26 µM
TGI (HCC 2998; read-out: pTGI (converted)): 20 µM
GI50 (HCT-15): 0.631 µM
GI50 (SF-295): 0.158 µM
TGI (SF-295; read-out: pTGI (converted)): 0.631 µM
GI50 (SF-539): 1 µM
TGI (SF-539; read-out: pTGI (converted)): 5.01 µM
GI50 (SNB-75): 0.794 µM
TGI (SNB-75; read-out: pTGI (converted)): > 100 µM
GI50 (U-251): 0.631 µM
TGI (U-251; read-out: pTGI (converted)): > 100 µM
GI50 (Malme-3M): > 100 µM
TGI (Malme-3M; read-out: pTGI (converted)): > 100 µM
GI50 (M14): 0.501 µM
TGI (M14; read-out: pTGI (converted)): 2.51 µM
GI50 (SK-MEL-2): 7.94 µM
TGI (SK-MEL-2; read-out: pTGI (converted)): > 100 µM
GI50 (SK-MEL-28): 15.8 µM
TGI (SK-MEL-28; read-out: pTGI (converted)): > 100 µM
GI50 (SK-MEL-5): 0.631 µM
TGI (SK-MEL-5; read-out: pTGI (converted)): 12.6 µM
GI50 (UACC-62): 0.631 µM
TGI (UACC-62; read-out: pTGI (converted)): > 100 µM
GI50 (IGROV-1): 2.51 µM
GI50 (OVCAR-3): 0.251 µM
TGI (OVCAR-3; read-out: pTGI (converted)): 1 µM
GI50 (OVCAR-4): 3.98 µM
TGI (OVCAR-4; read-out: pTGI (converted)): > 100 µM
GI50 (OVCAR-8): 5.01 µM
TGI (OVCAR-8; read-out: pTGI (converted)): > 100 µM
GI50 (NCI/ADR-RES): 0.316 µM
TGI (NCI/ADR-RES; read-out: pTGI (converted)): 1.26 µM
GI50 (SK-OV-3): 3.98 µM
TGI (SK-OV-3; read-out: pTGI (converted)): > 100 µM
GI50 (786-0): 1.26 µM
TGI (786-0; read-out: pTGI (converted)): 63.1 µM
GI50 (CAKI-1): 0.501 µM
TGI (CAKI-1; read-out: pTGI (converted)): > 100 µM
GI50 (RXF 393): 1.58 µM
TGI (RXF 393; read-out: pTGI (converted)): 5.01 µM
GI50 (TK-10): 12.6 µM
TGI (TK-10; read-out: pTGI (converted)): > 100 µM
GI50 (UO-31): 2.51 µM
TGI (UO-31; read-out: pTGI (converted)): > 100 µM
GI50 (PC-3): 0.501 µM
TGI (PC-3; read-out: pTGI (converted)): > 100 µM
GI50 (DU-145): 2 µM
TGI (DU-145; read-out: pTGI (converted)): 12.6 µM
GI50 (MCF7): 0.398 µM
TGI (MCF7; read-out: pTGI (converted)): > 100 µM
GI50 [2]: 0.398 µM
TGI ([2]; read-out: pTGI (converted)): 3.16 µM
GI50 (BT-549): 2.51 µM
TGI (BT-549; read-out: pTGI (converted)): > 100 µM
GI50 (MDA-MB-468): 1.58 µM
TGI (MDA-MB-468; read-out: pTGI (converted)): > 100 µM
